Source: ChEMBL document CHEMBL4627411, “Novel Piperidinyl-Azetidines as Potent and Selective CCR4 Antagonists Elicit Antitumor Response as a Single Agent and in Combination with Checkpoint Inhibitors” (J Med Chem, 2020)
Calls of active or inactive are those of the source. No cut-off for these calls is given here.

Legend:
[1] = target: T1, C-C chemokine receptor type 4 (Homo sapiens, UniProt P51679); assay: Antagonist activity at human CCR4 expressed in rat chem-5 cells assessed as inhibition of CCL22-induced calcium flux measured at 2.5 secs time interval for 45 secs by calcium 6 dye-based FLIPR assay; assay type: functional, cell-based
T1 sequence (P51679 whole entry): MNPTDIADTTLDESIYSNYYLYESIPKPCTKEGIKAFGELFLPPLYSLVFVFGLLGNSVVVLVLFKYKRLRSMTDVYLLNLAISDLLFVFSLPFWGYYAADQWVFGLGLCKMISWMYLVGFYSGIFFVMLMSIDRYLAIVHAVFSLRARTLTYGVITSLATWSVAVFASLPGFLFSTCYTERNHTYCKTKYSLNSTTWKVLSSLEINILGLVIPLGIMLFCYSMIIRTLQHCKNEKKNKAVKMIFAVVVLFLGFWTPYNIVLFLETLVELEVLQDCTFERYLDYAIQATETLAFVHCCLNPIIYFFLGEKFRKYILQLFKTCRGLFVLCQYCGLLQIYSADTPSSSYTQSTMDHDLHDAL
In short: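 Primary calcium flux assay for CCR4 antagonism, run in the absence of serum.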

[2] = target: C-X-C chemokine receptor type 1 (Homo sapiens) (UniProt P25024); assay: Antagonist activity at human Gi/G0-coupled CXCR1 expressed in CHOK1 cells assessed as inhibition of CXCL8-induced beta arrestin2 recruitment at 500 nM preincubated for 30 mins followed by CXCL8 stimulation and measured after 90 to 180 mins by pathhunter assay; assay type: cell-based; conditions: CHO-K1
[3] = Oral bioavailability in mouse at 2 mg/kg; assay type: ADME, organism-based; conditions: in vivo
[4] = target: C-C chemokine receptor type 7 (Homo sapiens) (UniProt P32248); assay: Antagonist activity at human Gi/G0-coupled CCR7 receptor assessed as inhibition of CCL19-induced beta arrestin2 recruitment at 500 nM preincubated for 30 mins followed by CCL19 stimulation and measured after 90 to 180 mins by pathhunter assay
[5] = Metabolic stability in rat hepatocytes assessed as parent compound remaining at 1 uM after 60 mins by LC-MS/MS analysis; assay type: ADME, cell-based, Hepatocyte; conditions: read-out: Stability
In short: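 Hepatocytes (human or rat). Compound incubated for 60 min; value is % parent remaining.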

[6] = target: C-C chemokine receptor type 6 (Homo sapiens) (UniProt P51684); assay: Antagonist activity at human Gi/G0-coupled CCR6 receptor expressed in CHOK1 cells assessed as inhibition of CCL20-induced beta arrestin2 recruitment at 500 nM preincubated for 30 mins followed by CCL20 stimulation and measured after 90 to 180 mins by pathhunter assay; assay type: cell-based; conditions: CHO-K1
[7] = Volume of distribution at steady state in mouse at 0.5 mg/kg, iv; assay type: ADME, organism-based; conditions: in vivo, read-out: Vdss
Cytochrome P450 2D6 = Cytochrome P450 2D6 (Homo sapiens, UniProt P10635); assay: Inhibition of CYP2D6 in human liver microsomes using bufuralol hydrochloride salt as substrate incubated for 20 mins in presence of NADPH by LC-MS/MS analysis; assay type: ADME
[8] = Clearance in dog at 0.5 mg/kg, iv; assay type: ADME, organism-based, Canis lupus familiaris; conditions: in vivo
[9] = target: C-C chemokine receptor type 4 (Homo sapiens) (UniProt P51679); assay: Antagonist activity at human Gi/G0-coupled CCR4 receptor expressed in CHO-K1 cells assessed as inhibition of CCL22-induced beta arrestin2 recruitment at 500 nM preincubated for 30 mins followed by CCL22 stimulation and measured after 90 to 180 mins by pathhunter assay; assay type: cell-based
[10] = AUC (0 to last) in mouse at 2 mg/kg, po; assay type: ADME, organism-based; set-up: dose 2 mg/kg, time 0 - last, route oral; conditions: in vivo
Cytochrome P450 3A4 = Cytochrome P450 3A4 (Homo sapiens, UniProt P08684); assay: Inhibition of CYP3A4 in human liver microsomes using midazolam hydrochloride as substrate incubated for 20 mins in presence of NADPH by LC-MS/MS analysis; assay type: ADME
Cytochrome P450 1A2 = Cytochrome P450 1A2 (Homo sapiens, UniProt P05177); assay: Inhibition of CYP1A2 in human liver microsomes using phenacetin as substrate incubated for 20 mins in presence of NADPH by LC-MS/MS analysis; assay type: ADME
[11] = target: C-X-C chemokine receptor type 5 (Homo sapiens) (UniProt P32302); assay: Antagonist activity at human Gi/G0-coupled CXCR5 assessed as inhibition of CXCL13-induced beta arrestin2 recruitment at 500 nM preincubated for 30 mins followed by CXCL13 stimulation and measured after 90 to 180 mins by pathhunter assay
CT26 = assay: Antitumor activity against mouse CT26 cells allografted in Balb/c mouse assessed as reduction in tumour volume at 50 mg/kg, po qd for 28 days starting from 3 days post inoculation measured twice weekly in presence of checkpoint inhibitor anti-PD-L1; assay type: functional, organism-based
CYP3A4 = CYP3A4 (Homo sapiens, UniProt P08684); assay: Ratio of IC50 for time-dependent inhibition of CYP3A4 in human liver microsomes using midazolam hydrochloride as substrate in presence of NADPH to IC50 for time-dependent inhibition of CYP3A4 in human liver microsomes using midazolam hydrochloride as substrate absence of NADPH; conditions: probe midazolam hydrochloride, read-out: Ratio IC50
[12] = target: C-X-C chemokine receptor type 4 (Homo sapiens) (UniProt P61073); assay: Antagonist activity at human Gi/G0-coupled CXCR4 assessed as inhibition of CXCL12-induced beta arrestin2 recruitment at 500 nM preincubated for 30 mins followed by CXCL12 stimulation and measured after 90 to 180 mins by pathhunter assay
[13] = target: CX3C chemokine receptor 1 (Homo sapiens) (UniProt P49238); assay: Antagonist activity at human Gi/G0-coupled CX3CR1 expressed in CHOK1 cells assessed as inhibition of CX3CL1-induced beta arrestin2 recruitment at 500 nM preincubated for 30 mins followed by CX3CL1 stimulation and measured after 90 to 180 mins by pathhunter assay; assay type: cell-based; conditions: CHO-K1
[14] = Half life in mouse at 0.5 mg/kg, iv; assay type: ADME, organism-based; conditions: in vivo
Cytochrome P450 2C19 = Cytochrome P450 2C19 (Homo sapiens, UniProt P33261); assay: Inhibition of CYP2C19 in human liver microsomes using S-mephenytoin as substrate incubated for 20 mins in presence of NADPH by LC-MS/MS analysis; assay type: ADME
[15] = target: C-C chemokine receptor type 9 (Homo sapiens) (UniProt P51686); assay: Antagonist activity at human Gi/G0-coupled CCR9 receptor expressed in CHOK1 cells assessed as inhibition of CCL25-induced beta arrestin2 recruitment at 500 nM preincubated for 30 mins followed by CCL25 stimulation and measured after 90 to 180 mins by pathhunter assay; assay type: cell-based; conditions: CHO-K1
[16] = Clearance in cynomolgus monkey at 0.5 mg/kg, iv; assay type: ADME, organism-based, Macaca fascicularis; conditions: in vivo
[17] = target: C-X-C chemokine receptor type 2 (Homo sapiens) (UniProt P25025); assay: Antagonist activity at human Gi/G0-coupled CXCR2 assessed as inhibition of CXCL8-induced beta arrestin2 recruitment at 500 nM preincubated for 30 mins followed by CXCL8 stimulation and measured after 90 to 180 mins by pathhunter assay
Cytochrome P450 = assay: Induction of CYP450 (unknown origin); assay type: ADME, protein assay; conditions: human
Cytochrome P450 2C9 = Cytochrome P450 2C9 (Homo sapiens, UniProt P11712); assay: Inhibition of CYP2C9 in human liver microsomes using diclofenac sodium salt as substrate incubated for 20 mins in presence of NADPH by LC-MS/MS analysis; assay type: ADME
Cytochrome P450 2C9, sequence (P11712 whole entry): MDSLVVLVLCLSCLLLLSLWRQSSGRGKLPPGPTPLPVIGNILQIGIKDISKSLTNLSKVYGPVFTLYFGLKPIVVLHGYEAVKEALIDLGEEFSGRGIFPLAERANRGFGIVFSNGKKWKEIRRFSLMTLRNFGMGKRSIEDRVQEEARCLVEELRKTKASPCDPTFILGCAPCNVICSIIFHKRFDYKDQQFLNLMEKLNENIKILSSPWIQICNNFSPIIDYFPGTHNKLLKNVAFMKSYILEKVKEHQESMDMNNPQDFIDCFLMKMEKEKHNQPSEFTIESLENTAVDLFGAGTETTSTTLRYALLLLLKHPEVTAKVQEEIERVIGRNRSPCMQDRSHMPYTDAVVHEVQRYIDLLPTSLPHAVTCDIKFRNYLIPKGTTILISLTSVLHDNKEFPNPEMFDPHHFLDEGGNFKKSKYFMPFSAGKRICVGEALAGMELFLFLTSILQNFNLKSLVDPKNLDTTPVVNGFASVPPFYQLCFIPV

C-X-C chemokine receptor type 1 (Homo sapiens), sequence (P25024 whole entry): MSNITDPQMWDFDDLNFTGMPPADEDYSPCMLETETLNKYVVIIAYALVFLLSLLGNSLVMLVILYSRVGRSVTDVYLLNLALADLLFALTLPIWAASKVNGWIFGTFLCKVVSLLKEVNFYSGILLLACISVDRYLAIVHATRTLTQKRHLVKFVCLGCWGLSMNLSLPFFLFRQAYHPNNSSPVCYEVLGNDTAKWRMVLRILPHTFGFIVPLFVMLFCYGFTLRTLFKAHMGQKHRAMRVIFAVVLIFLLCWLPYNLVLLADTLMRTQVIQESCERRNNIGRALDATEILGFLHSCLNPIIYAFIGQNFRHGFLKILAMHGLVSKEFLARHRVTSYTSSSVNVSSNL
C-C chemokine receptor type 6 (Homo sapiens), sequence (P51684 whole entry): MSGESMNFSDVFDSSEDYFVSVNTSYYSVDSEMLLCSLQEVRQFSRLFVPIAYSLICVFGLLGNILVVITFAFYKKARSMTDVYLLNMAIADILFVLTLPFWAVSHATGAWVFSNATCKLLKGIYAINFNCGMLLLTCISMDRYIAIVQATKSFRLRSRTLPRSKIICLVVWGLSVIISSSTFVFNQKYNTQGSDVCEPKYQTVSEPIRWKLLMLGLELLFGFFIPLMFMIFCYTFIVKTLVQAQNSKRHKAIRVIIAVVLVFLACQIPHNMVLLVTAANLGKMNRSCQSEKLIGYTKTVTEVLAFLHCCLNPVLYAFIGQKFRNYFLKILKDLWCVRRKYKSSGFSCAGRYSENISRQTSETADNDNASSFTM
C-X-C chemokine receptor type 4 (Homo sapiens), sequence (P61073 whole entry): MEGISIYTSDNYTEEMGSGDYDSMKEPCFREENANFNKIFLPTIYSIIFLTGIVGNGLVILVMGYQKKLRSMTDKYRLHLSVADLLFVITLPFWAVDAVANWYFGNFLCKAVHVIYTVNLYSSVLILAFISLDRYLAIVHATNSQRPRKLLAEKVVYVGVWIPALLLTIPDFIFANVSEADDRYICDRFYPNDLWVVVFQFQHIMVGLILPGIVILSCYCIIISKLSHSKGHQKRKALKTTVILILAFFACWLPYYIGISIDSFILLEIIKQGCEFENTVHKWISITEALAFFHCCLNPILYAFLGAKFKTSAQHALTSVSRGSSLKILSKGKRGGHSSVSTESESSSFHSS
CX3C chemokine receptor 1 (Homo sapiens), sequence (P49238 whole entry): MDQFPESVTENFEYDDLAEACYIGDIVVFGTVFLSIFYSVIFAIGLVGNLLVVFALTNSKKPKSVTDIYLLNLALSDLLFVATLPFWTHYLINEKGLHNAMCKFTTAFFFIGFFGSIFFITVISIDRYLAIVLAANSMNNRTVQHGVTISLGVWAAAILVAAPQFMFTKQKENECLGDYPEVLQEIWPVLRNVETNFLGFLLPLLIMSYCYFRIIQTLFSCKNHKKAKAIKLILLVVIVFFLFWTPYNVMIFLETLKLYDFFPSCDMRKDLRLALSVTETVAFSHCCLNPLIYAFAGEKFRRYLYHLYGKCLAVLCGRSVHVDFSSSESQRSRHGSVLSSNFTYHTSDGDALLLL
C-X-C chemokine receptor type 2 (Homo sapiens), sequence (P25025 whole entry): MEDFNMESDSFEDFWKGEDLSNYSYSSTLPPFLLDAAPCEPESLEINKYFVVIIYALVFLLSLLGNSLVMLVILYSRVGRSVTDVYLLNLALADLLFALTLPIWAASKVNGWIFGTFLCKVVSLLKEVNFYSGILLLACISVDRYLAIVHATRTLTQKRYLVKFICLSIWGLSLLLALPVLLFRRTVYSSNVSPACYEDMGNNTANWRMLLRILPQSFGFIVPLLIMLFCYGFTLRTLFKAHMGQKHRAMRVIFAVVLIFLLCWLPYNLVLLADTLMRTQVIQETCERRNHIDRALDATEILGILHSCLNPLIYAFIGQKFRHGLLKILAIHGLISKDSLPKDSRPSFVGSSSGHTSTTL
Cytochrome P450 2C19, sequence (P33261 whole entry): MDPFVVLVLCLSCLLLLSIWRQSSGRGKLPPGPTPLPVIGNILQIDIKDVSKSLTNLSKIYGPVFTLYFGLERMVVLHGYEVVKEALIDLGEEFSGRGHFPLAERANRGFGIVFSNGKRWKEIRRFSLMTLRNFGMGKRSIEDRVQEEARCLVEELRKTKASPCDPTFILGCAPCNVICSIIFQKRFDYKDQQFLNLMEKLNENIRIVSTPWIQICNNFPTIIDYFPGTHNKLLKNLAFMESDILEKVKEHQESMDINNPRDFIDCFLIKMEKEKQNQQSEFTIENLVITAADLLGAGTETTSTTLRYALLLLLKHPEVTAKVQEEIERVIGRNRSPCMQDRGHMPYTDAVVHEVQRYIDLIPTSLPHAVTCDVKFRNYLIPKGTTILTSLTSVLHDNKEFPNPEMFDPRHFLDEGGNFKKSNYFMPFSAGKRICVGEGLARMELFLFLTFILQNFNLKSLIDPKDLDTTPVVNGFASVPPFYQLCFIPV
Cytochrome P450 1A2, sequence (P05177 whole entry): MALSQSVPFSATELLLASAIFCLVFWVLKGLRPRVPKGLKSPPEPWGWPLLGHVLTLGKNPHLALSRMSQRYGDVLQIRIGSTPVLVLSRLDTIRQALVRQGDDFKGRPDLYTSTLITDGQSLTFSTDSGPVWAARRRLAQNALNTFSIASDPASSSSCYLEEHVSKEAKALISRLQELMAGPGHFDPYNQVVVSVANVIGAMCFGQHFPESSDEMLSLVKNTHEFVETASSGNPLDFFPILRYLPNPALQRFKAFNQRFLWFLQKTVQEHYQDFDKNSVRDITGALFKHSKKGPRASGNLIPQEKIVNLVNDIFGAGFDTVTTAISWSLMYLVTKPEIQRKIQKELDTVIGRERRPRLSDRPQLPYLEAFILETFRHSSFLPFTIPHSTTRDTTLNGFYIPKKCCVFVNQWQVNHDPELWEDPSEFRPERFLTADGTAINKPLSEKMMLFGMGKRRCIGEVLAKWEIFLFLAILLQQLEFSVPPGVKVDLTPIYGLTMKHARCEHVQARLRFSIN
C-C chemokine receptor type 7 (Homo sapiens), sequence (P32248 whole entry): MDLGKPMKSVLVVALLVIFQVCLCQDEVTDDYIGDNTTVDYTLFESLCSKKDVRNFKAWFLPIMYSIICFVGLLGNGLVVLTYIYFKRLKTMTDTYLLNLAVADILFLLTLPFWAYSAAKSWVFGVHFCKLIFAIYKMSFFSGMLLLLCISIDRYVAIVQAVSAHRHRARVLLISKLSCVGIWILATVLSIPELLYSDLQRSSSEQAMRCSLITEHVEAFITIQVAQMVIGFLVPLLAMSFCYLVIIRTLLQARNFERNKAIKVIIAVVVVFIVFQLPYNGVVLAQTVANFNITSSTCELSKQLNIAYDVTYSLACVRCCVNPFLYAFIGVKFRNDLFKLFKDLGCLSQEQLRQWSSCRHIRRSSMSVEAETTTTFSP
Cytochrome P450 2D6, sequence (P10635 whole entry): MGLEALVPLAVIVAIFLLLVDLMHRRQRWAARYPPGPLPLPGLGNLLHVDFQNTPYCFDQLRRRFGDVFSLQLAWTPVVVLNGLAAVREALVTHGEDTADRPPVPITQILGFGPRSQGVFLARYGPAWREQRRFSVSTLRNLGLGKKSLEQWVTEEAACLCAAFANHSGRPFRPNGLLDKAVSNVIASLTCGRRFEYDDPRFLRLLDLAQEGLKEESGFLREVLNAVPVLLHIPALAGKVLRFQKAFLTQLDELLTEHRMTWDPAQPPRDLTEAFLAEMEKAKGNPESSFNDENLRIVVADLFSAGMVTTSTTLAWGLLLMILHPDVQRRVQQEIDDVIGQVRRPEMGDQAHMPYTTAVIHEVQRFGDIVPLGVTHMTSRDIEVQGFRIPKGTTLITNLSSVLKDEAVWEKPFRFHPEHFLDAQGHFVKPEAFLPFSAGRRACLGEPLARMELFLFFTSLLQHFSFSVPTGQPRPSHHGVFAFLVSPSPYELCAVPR
CYP3A4, sequence (P08684 whole entry): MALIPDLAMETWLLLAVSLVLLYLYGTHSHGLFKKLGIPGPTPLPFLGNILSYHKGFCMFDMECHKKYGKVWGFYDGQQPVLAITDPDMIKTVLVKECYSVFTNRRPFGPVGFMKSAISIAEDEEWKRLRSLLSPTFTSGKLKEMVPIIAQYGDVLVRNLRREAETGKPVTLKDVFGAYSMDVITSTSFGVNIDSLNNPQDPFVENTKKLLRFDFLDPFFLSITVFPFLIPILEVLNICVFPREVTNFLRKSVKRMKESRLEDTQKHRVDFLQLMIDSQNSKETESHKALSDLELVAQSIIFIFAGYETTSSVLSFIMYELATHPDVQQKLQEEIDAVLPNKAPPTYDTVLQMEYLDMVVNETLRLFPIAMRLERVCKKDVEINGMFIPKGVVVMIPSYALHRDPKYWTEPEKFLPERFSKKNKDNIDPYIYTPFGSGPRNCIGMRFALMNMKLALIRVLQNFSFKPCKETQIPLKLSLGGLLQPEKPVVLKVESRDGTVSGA
Cytochrome P450 3A4, sequence (P08684 whole entry): as above

C[C@H](c1ccc(Cl)cc1Cl)n1nc(C#N)c2ncc(N3CC([C@H]4CCCN(CCO)C4)C3)nc21
IC50 [1]: 0.022 µM | Activity [2]: inactive | bioavailability [3]: 29% | Activity [4]: inactive | remaining at 1 h, 1 µM [5]: 73% | Activity [6]: inactive | Vd [7]: 5.2 L/kg | IC50 (Cytochrome P450 2D6): > 40 µM | clearance [8]: 7.3 mL/min/kg | Activity [9]: Active | AUC(0-t) [10]: 751 ng·h/mL | IC50 (Cytochrome P450 3A4): > 40 µM | IC50 (Cytochrome P450 1A2): > 40 µM | Activity [11]: inactive | Activity (CT26): Active | IC50 shift (CYP3A4): 1.2 | Activity [12]: inactive | Activity [13]: inactive | half-life [14]: 6.9 h | IC50 (Cytochrome P450 2C19): > 40 µM | Activity [15]: inactive | clearance [16]: 3.7 mL/min/kg | Activity [17]: inactive | Activity (Cytochrome P450): Not Active | IC50 (Cytochrome P450 2C9): > 40 µM
